Data taken from ChEMBL document CHEMBL1139876, “Synthesis and study of L-dopa-glutathione codrugs as new anti-Parkinson agents with free radical scavenging properties” (J Med Chem, 2007).
≈ marks a conversion by molar mass, not a printed value. Calls of active or inactive are those of the source. The calls are words filed in the database; no cut-off is given here.

Experiments:
[1] = Pro-oxidant effect on Fe(2+)/H2O2-induced deoxyribose degradation relative to control; type: functional
Summary of the method: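 Deoxyribose degradation induced by Fe(II)/H2O2 in a medium of deoxyribose, phosphate buffer, EDTA and H2O2 with no enzymatic activity. Compounds tested from 1 to 50 µM.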

[2] = Chemical stability assessed as half life of hydrolysis in 0.02 M phosphate buffer at pH 7.4; type: physicochemical
Summary of the method: (§1)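 Chemical hydrolysis at 37 °C at pH 1.3, 5.0 and 7.4. Codrug concentration followed over time; Kobs and t1/2 taken by regression from slopes of semilogarithmic concentration–time plots. Means of three experiments ± SD.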

[3] = Solubility in 0.02 M phosphate buffer at pH 7.4; type: physicochemical
Summary of the method: (§2)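 Solubility in water and in buffers at pH 1.3, 5.0 and 7.4, determined by HPLC-UV peak areas correlated with known concentrations. Means of three experiments ± SD.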

[4] = Partition coefficient, log P at pH 7.4 by saturation shake flask method; type: physicochemical; conditions: octanol/water
Summary of the method: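 log P measured by saturation shake-flask in n-octanol/phosphate buffer, pH 7.4. Concentrations in each layer quantified by C18 reverse-phase HPLC-UV against known standards. Means of three experiments ± SD.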

[5] = Chemical stability assessed as half life of hydrolysis in 0.02 M hydrochloric acid buffer at pH 1.3; type: physicochemical; summary of the method: as §1
[6] = Solubility in 0.02 M sodium acetate buffer at pH 5.0; type: physicochemical; summary of the method: as §2
Homo sapiens = organism: Homo sapiens; assay: Stability in human plasma assessed as half life of hydrolysis
[7] = Solubility in 0.02 M hydrochloric acid buffer at pH 1.3; type: physicochemical; summary of the method: as §2
[8] = Solubility in water; type: physicochemical; summary of the method: as §2
[9] = Stability in rat plasma assessed as half life of hydrolysis; type: ADME, cell-free
Summary of the method: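 Enzymatic hydrolysis at 37 °C in 80% human or rat plasma containing 20% 0.02 M phosphate buffer, pH 7.4, monitoring release of L-dopa. Fitted to first-order kinetics to give Kobs and t1/2. Means of three experiments ± SD.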

[10] = Chemical stability assessed as half life of hydrolysis in 0.02 M sodium acetate buffer at pH 5.0; type: physicochemical; summary of the method: as §1
Rattus norvegicus [11] = assay: Anxiolytic effect in Wistar rat assessed as […] in entries and time spent in open field center at 184.79 mg/kg, po after 1.5 hrs; type: functional, organism-based; parameters: dose 184.79 mg/kg
Rattus norvegicus [12] = assay: Induction of sustained release of […] levels in Wistar rat striatum at 184.79 mg/kg, po after 12 hrs; type: functional
Summary of the method: (§3)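 Oral dosing to rats at doses equimolar to L-dopa. Striatal L-dopa and dopamine measured over time by HPLC with electrochemical detection. Mean ± SE; each experiment in triplicate.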

Rattus norvegicus [13] = assay: Prolongation of plasma […] levels in Wistar rat at 184.79 mg/kg, po after 2 hrs; type: functional
Summary of the method: (§4)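 Plasma L-dopa concentration–time profile in rats after oral administration, with sampling up to 8 h. Mean ± SE; each experiment in triplicate.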

Rattus norvegicus [14] = assay: Antioxidant activity assessed as increase in glutathione peroxidase activity in Wistar rat plasma at 184.79 mg/kg, po after 1.5 hrs; type: functional
Summary of the method: (§5)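 Rats dosed by oral gavage; plasma SOD and GPx activities measured 1.5 h after administration, expressed as units/(g Hb). Mean ± SE of five experiments; P < 0.05 vs L-dopa-treated group.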

Rattus norvegicus [15] = assay: Induction of sustained release of dopamine levels in Wistar rat striatum at 184.79 mg/kg, po after 12 hrs; type: functional; summary of the method: as §3
Rattus norvegicus [16] = assay: Antioxidant activity assessed as decrease in SOD activity in Wistar rat plasma at 184.79 mg/kg, po after 1.5 hrs; type: functional; summary of the method: as §5
[17] = Plasma concentration in Wistar rat at 65.46 mg/kg, po after 2 hrs; type: ADME, organism-based; parameters: dose 65.46 mg/kg, route oral; summary of the method: as §4

Row | SMILES | Activity [1] | half-life [2] | solubility [3] | logD [4] | half-life [5] | solubility [6] | half-life (Homo sapiens) | solubility [7] | solubility [8] | half-life [9] | half-life [10] | Activity (Rattus norvegicus [11]) | Activity (Rattus norvegicus [12]) | Activity (Rattus norvegicus [13]) | Activity (Rattus norvegicus [14]) | Activity (Rattus norvegicus [15]) | Activity (Rattus norvegicus [16]) | concentration at 2 h [17]
1 | N[C@@H](CCC(=O)N[C@@H](CS)C(=O)NCC(=O)N[C@H](Cc1ccc(O)c(O)c1)C(=O)O)C(=O)O | inactive |  |  |  |  |  |  |  |  |  |  |  |  |  |  |  |  | 
2 | N[C@H](Cc1ccc(O)c(O)c1)C(=O)N[C@@H](CCC(=O)N[C@@H](CS)C(=O)NCC(=O)O)C(=O)O |  | 23.2 h | 460 µg/mL (≈ 0.946 mM) | 0.8 | 40.4 h | 690 µg/mL (≈ 1.42 mM) | 0.222 h | 550 µg/mL (≈ 1.13 mM) | 320 µg/mL (≈ 0.658 mM) | 4.1 min | 80.1 h |  |  |  |  |  |  | 
3 | COC(=O)[C@H](CCC(=O)N[C@@H](CS)C(=O)NCC(=O)N[C@@H](Cc1ccc(O)c(O)c1)C(=O)OC)NC(C)=O [listing 1 of 2 here] |  | 7.22 h | 25600 µg/mL (≈ 46.1 mM) | 0.89 | 20.1 h | 25500 µg/mL (≈ 45.8 mM) | 0.0533 h | 35100 µg/mL (≈ 63.1 mM) | 27000 µg/mL (≈ 48.6 mM) |  | 40.8 h |  |  |  |  |  |  | 
4 | COC(=O)[C@H](CCC(=O)N[C@@H](CS)C(=O)NCC(=O)N[C@H](Cc1ccc(O)c(O)c1)C(=O)OC)NC(C)=O |  |  |  |  |  |  |  |  |  |  |  | Active |  |  |  |  |  | 
5 | COC(=O)[C@H](CCC(=O)N[C@@H](CS)C(=O)NCC(=O)N[C@@H](Cc1ccc(O)c(O)c1)C(=O)OC)NC(C)=O [listing 2 of 2 here] |  |  |  |  |  |  |  |  |  |  |  |  | 40 pmol/mg | 105 µg/mL | 847.78 U/g.Hb | 40 pmol/kg | 174.86 U/g.Hb | 
6 | N[C@@H](CCC(=O)N[C@@H](CS)C(=O)NCC(=O)N[C@@H](Cc1ccc(O)c(O)c1)C(=O)O)C(=O)O |  | 12.2 h | 1930 µg/mL (≈ 3.97 mM) | 0.75 | 28.1 h | 1670 µg/mL (≈ 3.43 mM) | 0.252 h | 2150 µg/mL (≈ 4.42 mM) | 1800 µg/mL (≈ 3.7 mM) | 2.7 min | 57.3 h |  |  |  |  |  |  | 
7 | N[C@@H](Cc1ccc(O)c(O)c1)C(=O)O [LEVODOPA] | Dose-dependent effect |  |  |  |  |  |  |  |  |  |  |  |  |  | 795.6 U/g |  | 203.4 U/g.Hb | 83 µg/mL
8 | COC(=O)CNC(=O)[C@H](CS)NC(=O)CC[C@H](NC(=O)[C@@H](Cc1ccc(O)c(O)c1)NC(C)=O)C(=O)OC |  | 15.1 h | 3990 µg/mL (≈ 7.17 mM) | 0.94 | 31 h | 3840 µg/mL (≈ 6.9 mM) | 0.0783 h | 2740 µg/mL (≈ 4.92 mM) | 7890 µg/mL (≈ 14.2 mM) | 1.9 min | 69.3 h | Active | 40 pmol/mg | 85 µg/mL | 821 U/g.Hb | 40 pmol/kg | 200.59 U/g | 
